The text below walks through data of ChEMBL document CHEMBL3098020, “Synthesis and biological evaluation of novel 2-amino-3-aroyl-4-neopentyl-5-substituted thiophene derivatives as allosteric enhancers of the A₁ adenosine receptor” (Bioorg Med Chem, 2014).

Experiment [1] has as its target T1, Adenosine receptor A1 (Homo sapiens) (UniProt P30542).
T1 sequence (whole entry): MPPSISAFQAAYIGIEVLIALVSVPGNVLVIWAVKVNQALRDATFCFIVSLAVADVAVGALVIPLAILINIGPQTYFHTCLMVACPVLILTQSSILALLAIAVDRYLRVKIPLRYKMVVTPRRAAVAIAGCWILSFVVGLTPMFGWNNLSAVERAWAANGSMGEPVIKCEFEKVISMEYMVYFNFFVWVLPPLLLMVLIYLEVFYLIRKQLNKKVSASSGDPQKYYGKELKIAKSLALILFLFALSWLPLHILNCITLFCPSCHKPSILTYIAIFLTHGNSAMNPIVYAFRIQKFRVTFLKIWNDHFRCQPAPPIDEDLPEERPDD
Description: Potentiation of CCPA-induced displacement of [3H]-DPCPX from human adenosine A1 receptor expressed in CHO cell membranes at 10 uM after 90 mins relative to CCPA-treated control. In short, it runs like this:
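CCPA (0.01 nM–1 µM) competition against [³H]DPCPX in hA1-CHO membranes, with or without compound at 10 µM. Nonspecific binding defined with 1 µM DPCPX. Ki calculated from IC50 by the Cheng-Prusoff equation; CCPA Ki shift given as fold change; three experiments.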
In general terms: In a radioligand displacement assay an active substance lowers the binding of a labelled ligand.

For experiment [2], the target named is T1, Adenosine receptor A1 (Homo sapiens). Description: Potentiation of [3H]CCPA binding to human adenosine A1 receptor expressed in CHO cell membranes at 10 uM after 90 mins relative to [3H]CCPA-treated control.
Experiment [3] has as its target T2, Adenosine receptor A3 (Homo sapiens) (UniProt P0DMS8).
T2 sequence (whole entry): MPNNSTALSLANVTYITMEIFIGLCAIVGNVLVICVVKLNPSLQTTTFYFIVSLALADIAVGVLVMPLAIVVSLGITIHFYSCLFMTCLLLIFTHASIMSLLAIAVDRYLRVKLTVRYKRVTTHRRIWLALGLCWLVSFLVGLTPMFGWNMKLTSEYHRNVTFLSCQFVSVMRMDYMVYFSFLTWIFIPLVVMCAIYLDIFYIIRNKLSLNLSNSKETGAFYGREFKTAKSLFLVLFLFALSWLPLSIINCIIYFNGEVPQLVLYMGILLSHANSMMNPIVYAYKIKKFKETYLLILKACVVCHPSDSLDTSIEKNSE
Nature of the experiment: Displacement of [3H]-MRE-3008-F20 from human adenosine A3 receptor expressed in CHO cell membranes at 10 uM by scintillation counting analysis relative to control. In short, it runs like this:
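A3-expressing CHO membranes in 50 mM Tris-HCl, 10 mM MgCl₂, 1 mM EDTA pH 7.4 with 2 nM [³H]MRE-3008-F20. Incubated 120 min at 4 °C. Compound 10 µM in 1% DMSO final. Filtration and scintillation counting; percent inhibition of specific binding.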

Experiment [4] concerns the target Adenosine receptor A2a (Homo sapiens) (UniProt P29274). Nature of the experiment: Displacement of [3H]-ZM241385 from human adenosine A2A receptor expressed in CHO cell membranes at 10 uM by scintillation counting analysis relative to control. In short, it runs like this:
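A2A-expressing CHO membranes, pretreated with adenosine deaminase, in 50 mM Tris-HCl, 10 mM MgCl₂ pH 7.4 with 1 nM [³H]ZM 241385. Incubated 60 min at 4 °C. Compound 10 µM in 1% DMSO final. Filtration and scintillation counting; percent inhibition of specific binding.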

In experiment [5] the target is T1, Adenosine receptor A1 (Homo sapiens). Description: Displacement of [3H]-DPCPX from human adenosine A1 receptor expressed in CHO cell membranes at 10 uM by scintillation counting analysis relative to control. In short, it runs like this:
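hA1-CHO membranes, pretreated with adenosine deaminase, in 50 mM Tris-HCl pH 7.4 with 1 nM [³H]DPCPX. Incubated 120 min at 25 °C. Compound 10 µM added from 100-fold DMSO stock, 1% DMSO final. Bound ligand collected on glass-fibre filters and counted by scintillation; percent inhibition of specific binding.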

The target is the same in experiment [6]. Nature of the experiment: Allosteric enhancement of human adenosine A1 receptor expressed in CHO cells assessed as inhibition of forskolin-stimulated cAMP production at 100 nM preincubated for 10 mins followed by forskolin challenge measured after 5 mins by scintillation counting analysis in presence of CCPA relative to control. In kind it is functional, cell-based. The essentials: (§1)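 hA1-CHO cells (10⁶ cells/mL) in phosphate buffer with adenosine deaminase 1.0 IU/mL and Ro 20-1724 0.5 mM, preincubated 10 min at 37 °C. Compound added for 10 min, alone or at 100 nM with CCPA 1 pM. Forskolin 1 µM added for 5 min, stopped with cold 6% TCA. cAMP measured by [³H]-cAMP competition protein-binding assay; percent inhibition versus control; three experiments.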
A general note: Changes in cAMP serve as a functional read-out for many G protein-coupled receptors.

For experiment [7] the target is unchanged. Nature of the experiment: Allosteric enhancement of human adenosine A1 receptor expressed in CHO cells assessed as inhibition of forskolin-stimulated cAMP production at 10 uM preincubated for 10 mins followed by forskolin challenge measured after 5 mins by scintillation counting analysis relative to control. In kind it is functional, cell-based. In short, it runs like this: as §1

Sequence of Adenosine receptor A2a (Homo sapiens) (P29274 whole entry): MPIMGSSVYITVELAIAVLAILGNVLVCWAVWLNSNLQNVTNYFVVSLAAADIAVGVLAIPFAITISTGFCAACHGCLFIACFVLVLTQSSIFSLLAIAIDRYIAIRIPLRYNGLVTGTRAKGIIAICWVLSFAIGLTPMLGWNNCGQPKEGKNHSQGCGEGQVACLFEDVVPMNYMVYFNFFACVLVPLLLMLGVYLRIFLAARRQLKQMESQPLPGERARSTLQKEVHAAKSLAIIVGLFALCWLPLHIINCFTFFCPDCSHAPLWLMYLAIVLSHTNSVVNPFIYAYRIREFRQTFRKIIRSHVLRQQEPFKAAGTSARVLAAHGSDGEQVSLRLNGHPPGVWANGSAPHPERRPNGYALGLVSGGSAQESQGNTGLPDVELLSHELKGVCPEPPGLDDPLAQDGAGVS

Regarding `Cc1ccc(C(=O)c2c(CC(C)(C)C)csc2N)cc1`, the results for the fold change (FC) in experiment [1] and in experiment [2] were 2 and 3.3, respectively. Also, the inhibition (as a rule, the percentage by which the read-out fell short of the control) was determined as 1% in experiment [3]; 1% in experiment [4]; 1% in experiment [5]; 35% in experiment [6]; 38% in experiment [7].

Take `COCCOc1ccc(-c2sc(N)c(C(=O)c3ccc(Cl)cc3)c2CC(C)(C)C)cc1`: the fold change (FC) amounted to 3.3 in experiment [1] and 5.5 in experiment [2]. Further, the inhibition in experiment [3] turned out to be 1%; in experiment [4], 1%; in experiment [5] it was 1%; in experiment [6], 55%; in experiment [7], 53%.

As for `CC(C)(C)Cc1c(/C=C/c2ccc(Cl)cc2)sc(N)c1C(=O)c1ccc(Cl)cc1`, the fold change (FC) turned out to be 2.8 in experiment [1] and 4.8 in experiment [2]. Besides, the inhibition in experiment [3] came to 11%; in experiment [4], 1%; in experiment [5] it was 1%; in experiment [6], 53%; in experiment [7], 51%.

For `COc1ccc(-c2sc(N)c(C(=O)c3ccc(Cl)cc3)c2CC(C)(C)C)cc1`, the fold change (FC) in experiment [1] worked out at 4.3; in experiment [2] it was 6.1. For the same molecule, the inhibition was determined as 2% in experiment [3]; 1% in experiment [4]; 1% in experiment [5]; 43% in experiment [6]; 44% in experiment [7].

For `CC(C)(C)Cc1c(Br)sc(N)c1C(=O)c1cccc(C(F)(F)F)c1`, the values for the fold change (FC) in experiment [1] and in experiment [2] were 3 and 4.4, respectively. For the same molecule, the inhibition in experiment [3] was 4%; in experiment [4] it was 1%; in experiment [5], 1%; in experiment [6], 50%; in experiment [7], 49%.

`Cc1ccc(C(=O)c2c(N)sc(-c3ccccc3)c2CC(C)(C)C)cc1`: the fold change (FC) turned out to be 5 in experiment [1] and 6.7 in experiment [2]. Further, the inhibition in experiment [3] was 1%; in experiment [4], 6%; in experiment [5], 1%; in experiment [6], 61%; in experiment [7], 62%.

Consider `CC(C)(C)Cc1c(-c2ccccn2)sc(N)c1C(=O)c1ccc(Cl)cc1`, for which the fold change (FC) in experiment [1] was found to be 2.2; in experiment [2], 3.5. Also, the inhibition in experiment [3] worked out at 1%; in experiment [4], 1%; in experiment [5], 1%; in experiment [6] it was 43%; in experiment [7], 40%.

`COc1ccc(-c2sc(N)c(C(=O)c3cccc(Cl)c3)c2CC(C)(C)C)cc1`: the fold change (FC) was 3.7 in experiment [1] and 6 in experiment [2]. Also, the inhibition in experiment [3] amounted to 2%; in experiment [4] it was 1%; in experiment [5] it was 1%; in experiment [6], 56%; in experiment [7], 53%.

Regarding `Nc1sc(-c2ccccc2)c(-c2ccccc2)c1C(=O)c1ccc(Cl)cc1`, the fold change (FC) in experiment [1] stood at 1.7; in experiment [2], 2.1. The inhibition in experiment [3] worked out at 1%; in experiment [4], 6%; in experiment [5] it was 1%; in experiment [6], 26%; in experiment [7], 24%.

With `CC(C)(C)Cc1csc(N)c1C(=O)c1cccc(Cl)c1`, the values for the fold change (FC) in experiment [1] and in experiment [2] were 1.5 and 4.3, respectively. Besides, the inhibition in experiment [3] was 8%; in experiment [4] it was 1%; in experiment [5], 2%; in experiment [6], 42%; in experiment [7], 45%.

As to `CC(C)(C)Cc1csc(N)c1C(=O)c1ccc(Cl)cc1`, the results for the fold change (FC) in experiment [1] and in experiment [2] were 1.6 and 3.9, respectively. The inhibition in experiment [3] came to 5%; in experiment [4] it was 6%; in experiment [5], 1%; in experiment [6] it was 37%; in experiment [7], 35%.

Regarding `CC(C)(C)Cc1c(Br)sc(N)c1C(=O)c1ccc(Cl)cc1`, the fold change (FC) in experiment [1] was 4.5; in experiment [2] it was 6.8. The inhibition worked out at 1% in experiment [3]; 2% in experiment [4]; 1% in experiment [5]; 50% in experiment [6]; 48% in experiment [7].

Regarding `CC(C)(C)Cc1c(-c2ccc(Cl)c(Cl)c2)sc(N)c1C(=O)c1ccc(Cl)cc1`, the fold change (FC) came out at 4.3 in experiment [1] and 6 in experiment [2]. For the same molecule, the inhibition in experiment [3] stood at 1%; in experiment [4] it was 1%; in experiment [5] it was 1%; in experiment [6], 61%; in experiment [7] it was 59%.

With `CC(C)(C)Cc1c(-c2ccco2)sc(N)c1C(=O)c1ccc(Cl)cc1`, the fold change (FC) in experiment [1] was determined as 3.5; in experiment [2], 5.1. Besides, the inhibition in experiment [3] was determined as 1%; in experiment [4], 1%; in experiment [5], 1%; in experiment [6] it was 47%; in experiment [7], 49%.

With `CC(C)(C)Cc1c(-c2ccoc2)sc(N)c1C(=O)c1ccc(Cl)cc1`, the fold change (FC) in experiment [1] was 3.1; in experiment [2], 5.6. In addition, the inhibition in experiment [3] worked out at 1%; in experiment [4], 1%; in experiment [5], 1%; in experiment [6], 56%; in experiment [7], 55%.

Take `Cc1ccccc1-c1sc(N)c(C(=O)c2ccc(Cl)cc2)c1CC(C)(C)C`: the figures for the fold change (FC) in experiment [1] and in experiment [2] were 2.7 and 4.1, respectively. The inhibition in experiment [3] is 1%; in experiment [4], 1%; in experiment [5] it was 1%; in experiment [6], 49%; in experiment [7], 47%.

Turning to `Cc1ccc(-c2sc(N)c(C(=O)c3ccc(Cl)cc3)c2CC(C)(C)C)cc1`, the results for the fold change (FC) in experiment [1] and in experiment [2] were 6 and 6.4, respectively. The inhibition in experiment [3] came out at 1%; in experiment [4], 1%; in experiment [5] it was 1%; in experiment [6], 58%; in experiment [7], 57%.
